Experimental findings from ChEMBL document CHEMBL3272335, “Dibenz[b,e]oxepinalkanoic acids as nonsteroidal antiinflammatory agents. 1. 6,11-Dihydro-11-oxodibenz]b,e]oxepin-2-acetic acids” (J Med Chem, 1977) are described below.

By ED50 is commonly meant the dose at which the effect has come halfway, by size or by number of responders. In general, inhibition in vivo refers to the change of the read-out against control, counted positive when it falls.

The test system of data set [1] is Rattus norvegicus. Put plainly: Antiinflammatory activity in po dosed Wistar rat assessed as inhibition of carrageenan-induced paw edema administered 1 hr prior to carrageenan challenge measured 3 hrs post-carrageenan injection. In kind it is functional. The method in brief: (§1)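 Female Carworth Wistar rats (120-150 g), ten per group, are fasted 12-16 h with water allowed. Compounds are given orally as an aqueous Tween 80 suspension (10 ml/kg); controls get vehicle. After 1 h, 0.1 ml of 1% carrageenan is injected subplantar into the left hind paw. Paw volume is read by mercury displacement before and 3 h after injection. Result is % edema difference versus control.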
(The carrageenan paw model is a standard test of acute inflammation.)

A further data set has as its system Mus musculus. Put plainly: Analgesic activity in po dosed CD-1 mouse assessed as inhibition of phenylquinone-induced writhing administered prior to phenylquinone challenge measured 5 mins after phenylquinone injection. In kind it is functional. The note with it: CD-1, po. The method in brief: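 Male CD-1 Charles River mice (18-24 g), fed ad libitum, are dosed orally with drug as an aqueous suspension with Tween 80 (10 ml/kg); controls get vehicle. Phenylquinone (0.125% in 5% aqueous ethanol) is given ip at 10 ml/kg at the peak-activity time. Writhes are counted for 10 min, starting 5 min post-injection. Ten mice per group, four doses. Result is % inhibition of writhes versus control; ED50 by Litchfield-Wilcoxon.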

Data set [2] deals with Rattus norvegicus. Put plainly: Antiinflammatory activity in Wistar rat assessed as inhibition of carrageenan-induced paw edema at 50 mg/kg, po administered 1 hr prior to carrageenan challenge measured 3 hrs post-carrageenan injection. The format is functional. The gist of the method:
as §1

A short description of data set [3]: Therapeutic ratio of ID50 for ulcerogenicity in Wistar rat to ED50 for antiinflammatory activity against Mycobacterium butyricum adjuvant-induced polyarthritis in Lewis albino rat non-injected paw. The note with it: in vivo, read-out: TI. The format is ADME. The gist of the method:
(§2)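 Ratio of the gastric irritation ID50 (oral dose, Wistar rats, lesions scored as irritation in 50% of animals) to the adjuvant polyarthritis ED50 (Lewis rats, 21-day oral dosing). The ED50 is taken from the adjuvant-injected paw or the noninjected paw, with paw volume measured by mercury displacement.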

Data set [4] in a line: Ulcerogenicity in po dosed Wistar rat assessed as induction of gastric irritation. The note with it: in vivo, read-out: ID50 (the source's name). The format is toxicity, organism-based, Stomach. The gist of the method:
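Groups of eight male Wistar rats (150-175 g) are fasted 48 h with water allowed, then dosed orally (10 ml/kg); controls get vehicle. Rats are killed at 3, 5 and 7 h post-dose, and stomach and intestines are examined for erosion, ulcer or perforation. ID50 is the dose causing irritation in 50% of animals.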

The nature of data set [5]: Therapeutic ratio of ID50 for ulcerogenicity in Wistar rat to ED50 for antiinflammatory activity against Mycobacterium butyricum adjuvant-induced polyarthritis in Lewis albino rat adjuvant treated paw. The note with it: in vivo, read-out: TI. In kind it is ADME. The gist of the method: as §2
The subject of data set [6] is Rattus norvegicus. Briefly: Antiinflammatory activity against Mycobacterium butyricum adjuvant-induced polyarthritis in po dosed Lewis albino rat assessed as decrease in adjuvant treated paw edema administered daily for 21 days […]. The format is functional. The gist of the method: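 Female Charles River-Lewis albino rats (150-170 g), ten per group, housed individually. Heat-killed Mycobacterium butyricum in paraffin oil (0.5 mg/0.1 ml) is injected into the left hind paw. Oral dosing starts the day before adjuvant and continues daily for 21 days, using a Tween 80 aqueous suspension. Paw volume is measured by mercury displacement from injection day onward. ED50 by Litchfield-Wilcoxon, with 95% confidence limits.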

Data set [7] deals with Rattus norvegicus. Put plainly: Antiinflammatory activity against Mycobacterium butyricum adjuvant-induced polyarthritis in po dosed Lewis albino rat assessed as decrease in non-injected paw edema administered daily for 21 days […]. In kind it is functional. The method in brief: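 Female Charles River-Lewis albino rats, 150-170 g, groups of ten, housed singly; heat-killed dry Mycobacterium butyricum in white paraffin oil (0.5 mg/0.1 ml) injected into left hind paw. Oral dosing as aqueous suspension with Tween 80 (10 ml/kg), starting the day before adjuvant and daily for 21 days; vehicle controls. Paw volume by mercury displacement from injection day onward; ED50 by Litchfield-Wilcoxon with 95% confidence limits.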

With `COC(=O)Cc1ccc2c(c1)C(O)c1ccccc1CO2` (centres undefined), in the data set on Rattus norvegicus [1], the 50% effective dose (ED50) was greater than 200 mg/kg.
Turning to `CCCOC(=O)Cc1ccc2c(c1)C(=O)c1ccccc1CO2`, the median effective dose (ED50) worked out at 3.55 mg/kg in the data set on Rattus norvegicus [1] and 16.7 mg/kg in the data set with Mus musculus.
For `O=C(O)Cc1ccc2c(c1)C(=O)c1ccccc1CS2`, the inhibition in vivo at 50 mg/kg in the data set on Rattus norvegicus [2] amounted to 42.7%.
For the molecule `COc1ccc2c(c1)COc1ccc(CC(=O)O)cc1C2=O`, the 50% effective dose (ED50) in the data set with Rattus norvegicus [1] was 58.6 mg/kg; in the data set with Mus musculus, greater than 50 mg/kg.
As for `O=C(O)Cc1ccc2c(c1)C(=O)c1cc(F)ccc1CO2`, the 50% effective dose (ED50) in the data set with Rattus norvegicus [1] worked out at 356 mg/kg.
As for `O=C(O)Cc1ccc2c(c1)C(=O)c1cc(Cl)ccc1CO2`, the median effective dose (ED50) in the data set on Rattus norvegicus [1] and in the data set on Mus musculus was greater than 50 mg/kg each time.
Consider `O=C(Cc1ccc2c(c1)C(=O)c1ccccc1CO2)OCc1ccccc1`, for which, in the data set with Rattus norvegicus [1], the ED50 was greater than 50 mg/kg.
As to `O=C(O)Cc1ccc2c(c1)C(=O)c1ccc(Cl)cc1CO2`, the figures for the ED50 in the data set with Rattus norvegicus [1] and in the data set on Mus musculus were 26.5 mg/kg and 34.3 mg/kg, respectively.
As to `OCCc1ccc2c(c1)C(O)c1ccccc1CO2` (centres undefined), in the data set with Rattus norvegicus [1], the 50% effective dose (ED50) was greater than 200 mg/kg.
On the same count and under the same terms, as for `Cc1cccc2c1C(=O)c1cc(CC(=O)O)ccc1OC2`, the figure is greater than 50 mg/kg.
In the case of `O=C(O)Cc1ccc2c(c1)C(=O)c1ccccc1CO2` [ISOXEPAC], the results for the selectivity ratio in data set [3] and in data set [5] were 78 and 39, respectively. For the same molecule, the TD50 in data set [4] amounted to 82.5 mg/kg. Besides, the ED50 in the data set with Mus musculus came to 7.57 mg/kg; in the data set with Rattus norvegicus [6], 2.1 mg/kg; with Rattus norvegicus [7], 1.06 mg/kg.
For `CCOC(=O)Cc1ccc2c(c1)C(=O)c1ccccc1CO2`, the figures for the ED50 with Rattus norvegicus [1] and with Mus musculus were 6.85 mg/kg and greater than 50 mg/kg, respectively.
Turning to `COc1ccc2c(c1)c(CC(=O)O)c(C)n2C(=O)c1ccc(Cl)cc1` [INDOMETHACIN], the results for the selectivity ratio in data set [3] and in data set [5] were 6.7 and 3.8, respectively. Also, the TD50 in data set [4] was determined as 1.8 mg/kg. The values for the median effective dose (ED50) with Mus musculus, in the data set on Rattus norvegicus [6] and in the data set on Rattus norvegicus [7] were 0.7 mg/kg, 0.47 mg/kg and 0.27 mg/kg, respectively.
Consider `CC(C)OC(=O)Cc1ccc2c(c1)C(=O)c1ccccc1CO2`, for which the values for the ED50 in the data set on Rattus norvegicus [1] and in the data set on Mus musculus were 6.84 mg/kg and less than 50 mg/kg, respectively.
For the molecule `CCCCOC(=O)Cc1ccc2c(c1)C(=O)c1ccccc1CO2`, the ED50 in the data set on Rattus norvegicus [1] was found to be 14.7 mg/kg; in the data set on Mus musculus it was 12.7 mg/kg.
For `NC(=O)Cc1ccc2c(c1)C(=O)c1ccccc1CO2`, the 50% effective dose (ED50) with Rattus norvegicus [1] and with Mus musculus was greater than 100 mg/kg throughout.
With `COC(=O)Cc1ccc2c(c1)C(OC)c1ccccc1CO2` (centres undefined), the 50% effective dose (ED50) in the data set on Rattus norvegicus [1] was greater than 200 mg/kg.
For `O=C(O)Cc1ccc2c(c1)Cc1ccccc1CO2`, in the data set with Rattus norvegicus [1], the 50% effective dose (ED50) was found to be 200 mg/kg.
As to `O=C(O)Cc1ccc2c(c1)C(=O)c1cccc(Cl)c1CO2`, the ED50 is less than 50 mg/kg in the data set with Rattus norvegicus [1] and greater than 50 mg/kg in the data set with Mus musculus.
In the case of `O=C(O)Cc1ccc2c(c1)C(=O)c1cc(C(F)(F)F)ccc1CO2`, the ED50 in the data set with Rattus norvegicus [1] is greater than 50 mg/kg.
On to `O=C(O)Cc1cc(Cl)c2c(c1)C(=O)c1ccccc1CO2`, for which the ED50 in the data set on Rattus norvegicus [1] is greater than 50 mg/kg.
As for `COC(=O)Cc1ccc2c(c1)C(=O)c1ccccc1CO2`, the ED50 was determined as 31 mg/kg in the data set with Rattus norvegicus [1] and 26.6 mg/kg in the data set on Mus musculus.
The corresponding values for `CCCCCOC(=O)Cc1ccc2c(c1)C(=O)c1ccccc1CO2` are 2.9 mg/kg and greater than 50 mg/kg.
